Reference: ChEMBL document CHEMBL4118256, “Second Generation of Mannich Base-Type Derivatives with in Vivo Activity against Trypanosoma cruzi” (J Med Chem, 2018)
Activity calls are given as the source filed them. No cut-off for these calls is given here.

test system: Trypanosoma cruzi; assay: Trypanocidal activity against Trypanosoma cruzi MHOM/Pe/2011/Arequipa DTU 5 amastigotes infected in African green monkey Vero cells assessed as infected cells at 50 uM after 72 hrs by Giemsa-staining based microscopic assay relative to control; type: functional; conditions: not given
Outline: (§1)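 Infected Vero cell cultures were exposed for 72 h to a range of concentrations. Infected cells were counted microscopically on Giemsa-stained preparations and expressed relative to infected untreated controls. Values are means of three separate determinations; IC50 was derived by curve fitting.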

For `O=C(Cn1ccnc1[N+](=O)[O-])NCc1ccccc1` [BENZNIDAZOLE], which Activity is on record?
The Activity was 20%.

Which Activity does the source give for `COc1ccc(C(=O)CCN2CCN(c3ccc([N+](=O)[O-])cc3)CC2)cc1` here?
Its Activity is 52%.

test system: Trypanosoma cruzi; assay: Antitrypanosomal activity against Trypanosoma cruzi MHOM/Pe/2011/Arequipa DTU 5 trypamastigotes infected in Balb/c mouse assessed as reduction in splenomegaly at 100 mg/kg, po once daily for 5 consecutive days starting from day 10 post infection measured on day 127 post infection relative to control; type: functional; conditions: not given

With `COc1ccc(C(=O)CCN2CCN(c3ccc([N+](=O)[O-])cc3)CC2)cc1` as the compound, how does the Activity read?
Its Activity is “Active”.

test system: Trypanosoma cruzi; assay: Trypanocidal activity against Trypanosoma cruzi IRHOD/CO/2008/SN3 DTU 1 epimastigotes after 48 hrs by resazurin dye based assay; type: functional, organism-based; conditions: IRHOD/CO/2008/SN3 DTU 1, 48 h
Outline: (§2)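 Exponential-phase epimastigotes were seeded at 5×10^5 mL^-1 with compounds at 100–0.2 µM (DMSO 0.01% v/v) at 28 °C. After 48 h, resazurin was added for another 24 h. SDS was then added and absorbance read at 570 and 600 nm.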

Which IC50 does the source give for `COc1ccc(C(=O)CCN2CCN(c3ccc([N+](=O)[O-])cc3)CC2)cc1` here?
The IC50 was 22 µM.

test system: Trypanosoma cruzi; assay: Antitrypanosomal activity against Trypanosoma cruzi MHOM/Pe/2011/Arequipa DTU 5 trypamastigotes infected in Balb/c mouse assessed as reduction in splenomegaly at 100 mg/kg, po once daily for 5 consecutive days starting from day 75 post infection measured on day 127 post infection relative to control; type: functional; conditions: not given

Which Activity does the source give for `COc1ccc(C(=O)CCN2CCN(c3ccc([N+](=O)[O-])cc3)CC2)cc1` here?
Its Activity is “Active”.

test system: Trypanosoma cruzi; assay: Trypanocidal activity against Trypanosoma cruzi IRHOD/CO/2008/SN3 DTU 1 amastigotes infected in African green monkey Vero cells after 72 hrs by Giemsa-staining based microscopic assay; type: functional, organism-based; conditions: IRHOD/CO/2008/SN3 DTU 1, Vero
Outline: (§3)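 Vero cells were seeded at 1×10^4/well on coverslips. After 24 h they were infected with culture-derived trypomastigotes (MOI 1:10, 24 h), then washed. Compounds were added at 100–0.2 µM (DMSO 0.01% v/v) for 72 h at 37 °C, 5% CO2. Slides were methanol-fixed and Giemsa-stained; amastigotes and infected cells were counted over 500 host cells. IC50 was derived by curve fitting; triplicate wells, four separate determinations.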

For `COc1ccc(C(=O)CCN2CCN(c3ccc([N+](=O)[O-])cc3)CC2)cc1`, which IC50 is on record?
Its IC50 is 30.5 µM.

test system: Mus musculus; assay: (§4) Cardiotoxicity in Balb/c mouse infected with Trypanosoma cruzi MHOM/Pe/2011/Arequipa DTU 5 trypamastigotes assessed as change in serum LDH level at 100 mg/kg, po once daily for 5 consecutive days starting from day 10 post infection measured on day 127 post infection by biochemical analysis relative to control; type: toxicity, organism-based; conditions: in vivo

With `COc1ccc(C(=O)CCN2CCN(c3ccc([N+](=O)[O-])cc3)CC2)cc1` as the compound, how does the Activity read?
Its Activity is less than 10%.

test system: Mus musculus; assay: as §4, with “Hepatotoxicity” for “Cardiotoxicity”, “alkaline phosphatase” for “serum LDH”; type: toxicity, organism-based; conditions: in vivo

Which Activity does the source give for `COc1ccc(C(=O)CCN2CCN(c3ccc([N+](=O)[O-])cc3)CC2)cc1` here?
The Activity was less than 10%.

test system: Trypanosoma cruzi; assay: Antitrypanosomal activity against Trypanosoma cruzi MHOM/Pe/2011/Arequipa DTU 5 epimastigotes assessed as reduction in mitochondrial membrane potential at IC25 after 72 hrs by Rho123 staining based flow cytometry relative to control; type: functional; set-up: scale not given: the % may be the effect or the level left; conditions: not given
Outline: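 Arequipa epimastigotes were exposed at IC25 for 72 h, then labelled with Rhodamine 123 and analysed by flow cytometry. Result is % alteration in mitochondrial membrane potential versus untreated control.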

For `O=C(Cn1ccnc1[N+](=O)[O-])NCc1ccccc1` [BENZNIDAZOLE], which Activity is on record?
The Activity was 35.4%.

With `COc1ccc(C(=O)CCN2CCN(c3ccc([N+](=O)[O-])cc3)CC2)cc1` as the compound, how does the Activity read?
The Activity was 76.3%.

test system: Mus musculus; assay: as §4, with “Hepatotoxicity” for “Cardiotoxicity”, “total bilirubin” for “serum LDH”, “[…],” for “100 mg/kg,”; type: toxicity, organism-based; conditions: in vivo
Outline: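 Serum clinical chemistry in Arequipa-infected female BALB/c mice. Oral 20 mg·kg-1 per day for 5 days, started day 10 or day 75 pi. Samples taken at day 16 pi or day 81 pi, and on necropsy day. Markers: CK-MB and LDH (U/L), AST, ALT and alkaline phosphatase (U/L), total bilirubin. Results scored relative to infected untreated controls; uninfected reference n = 15.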

With `COc1ccc(C(=O)CCN2CCN(c3ccc([N+](=O)[O-])cc3)CC2)cc1` as the compound, how does the Activity read?
Its Activity is less than 10%.

test system: Trypanosoma cruzi; assay: Trypanocidal activity against Trypanosoma cruzi MHOM/Pe/2011/Arequipa DTU 5 epimastigotes after 48 hrs by resazurin dye based assay; type: functional, organism-based; conditions: MHOM/Pe/2011/Arequipa DTU 5, 48 h; outline: as §2

For `COc1ccc(C(=O)CCN2CCN(c3ccc([N+](=O)[O-])cc3)CC2)cc1`, which IC50 is on record?
Its IC50 is 31.6 µM.

test system: Trypanosoma cruzi; assay: Trypanocidal activity against Trypanosoma cruzi MHOM/Pe/2011/Arequipa DTU 5 amastigotes infected in African green monkey Vero cells assessed as reduction in infected cells after 72 hrs by Giemsa-staining based microscopic assay; type: functional, organism-based; conditions: MHOM/Pe/2011/Arequipa DTU 5, Vero; outline: as §1

For `O=C(Cn1ccnc1[N+](=O)[O-])NCc1ccccc1` [BENZNIDAZOLE], which IC50 is on record?
Its IC50 is 15.1 µM.

Which IC50 does the source give for `COc1ccc(C(=O)CCN2CCN(c3ccc([N+](=O)[O-])cc3)CC2)cc1` here?
The IC50 was 47.9 µM.

test system: not listed separately; assay: Selectivity index, ratio of IC50 for African green monkey Vero cells to IC50 for Trypanosoma cruzi IRHOD/CO/2008/SN3 DTU 1 amastigotes infected in African green monkey Vero cells; type: toxicity; conditions: read-out: Ratio IC50
Outline: (§5)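 SI is Vero IC50 divided by the IC50 for the stated parasite form. For Vero cytotoxicity, cells were seeded at 1.25×10^4 mL^-1 with compounds at 1000–1 µM, incubated 48 h, then given resazurin for a further 24 h (72 h total), with absorbance read at 570/600 nm. Triplicate, four determinations.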

Which selectivity ratio does the source give for `COc1ccc(C(=O)CCN2CCN(c3ccc([N+](=O)[O-])cc3)CC2)cc1` here?
Its selectivity ratio is 19.2.

test system: Trypanosoma cruzi; assay: Antitrypanosomal activity against Trypanosoma cruzi MHOM/Pe/2011/Arequipa DTU 5 trypamastigotes infected in Balb/c mouse assessed as reduction in Ig-G level in serum at 100 mg/kg, po once daily for 5 consecutive days starting from day 75 post infection measured on day 81 post infection by ELISA; type: functional, organism-based; conditions: not given

For `COc1ccc(C(=O)CCN2CCN(c3ccc([N+](=O)[O-])cc3)CC2)cc1`, which Activity is on record?
Its Activity is “inactive”.

test system: not listed separately; assay: Selectivity index, ratio of IC50 for African green monkey Vero cells to IC50 for Trypanosoma cruzi TINF/CH/1956/Tulahuen DTU 6 epimastigotes; type: toxicity; conditions: read-out: Ratio IC50; outline: as §5

With `COc1ccc(C(=O)CCN2CCN(c3ccc([N+](=O)[O-])cc3)CC2)cc1` as the compound, how does the selectivity ratio read?
Its selectivity ratio is 15.7.

test system: Trypanosoma cruzi; assay: Trypanocidal activity against Trypanosoma cruzi MHOM/Pe/2011/Arequipa DTU 5 trypamastigotes derived from infected Balb/c albino mouse after 24 hrs by resazurin dye based assay; type: functional, organism-based; conditions: MHOM/Pe/2011/Arequipa DTU 5, 24 h
Outline: (§6)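 Bloodstream trypomastigotes taken from mice at peak parasitaemia were seeded at 2×10^6 mL^-1 in RPMI with 10% FBS. Compounds were added at 50–0.2 µM and incubated 24 h at 37 °C, 5% CO2, then with resazurin for 4 h. SDS was added and absorbance read at 570/600 nm. IC50 was fitted; triplicate, four separate determinations.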

With `O=C(Cn1ccnc1[N+](=O)[O-])NCc1ccccc1` [BENZNIDAZOLE] as the compound, how does the IC50 read?
The IC50 was 12.4 µM.

For `COc1ccc(C(=O)CCN2CCN(c3ccc([N+](=O)[O-])cc3)CC2)cc1`, which IC50 is on record?
The IC50 was 11.7 µM.

molecular target: Superoxide dismutase [Cu-Zn] (Homo sapiens, UniProt P00441); assay: Inhibition of human erythrocyte CuZn-SOD by UV-Visible spectrophotometric method; conditions: not given
Outline: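 SOD activity of parasite Fe-SOD and human CuZn-SOD was measured spectrophotometrically by the Beyer and Fridovich method, with compounds at 1–100 µM. Values are averages of three rate determinations; IC50 was obtained by linear regression and differences were tested by Newman-Keuls.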

Superoxide dismutase [Cu-Zn], sequence (P00441 whole entry): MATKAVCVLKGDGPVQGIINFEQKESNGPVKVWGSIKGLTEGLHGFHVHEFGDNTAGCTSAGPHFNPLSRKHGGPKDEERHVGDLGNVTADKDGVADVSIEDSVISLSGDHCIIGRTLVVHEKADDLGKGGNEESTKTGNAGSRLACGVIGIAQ

With `COc1ccc(C(=O)CCN2CCN(c3ccc([N+](=O)[O-])cc3)CC2)cc1` as the compound, how does the IC50 read?
Its IC50 is greater than 100 µM.

test system: not listed separately; assay: Selectivity index, ratio of IC50 for African green monkey Vero cells to IC50 for Trypanosoma cruzi MHOM/Pe/2011/Arequipa DTU 5 epimastigotes; type: toxicity; conditions: read-out: Ratio IC50; outline: as §5

For `COc1ccc(C(=O)CCN2CCN(c3ccc([N+](=O)[O-])cc3)CC2)cc1`, which selectivity ratio is on record?
Its selectivity ratio is 18.6.

test system: Trypanosoma cruzi; assay: Trypanocidal activity against Trypanosoma cruzi TINF/CH/1956/Tulahuen DTU 6 trypamastigotes derived from infected Balb/c albino mouse after 24 hrs by resazurin dye based assay; type: functional, organism-based; conditions: TINF/CH/1956/Tulahuen DTU 6, 24 h; outline: as §6

For `O=C(Cn1ccnc1[N+](=O)[O-])NCc1ccccc1` [BENZNIDAZOLE], which IC50 is on record?
The IC50 was 15.1 µM.

For `COc1ccc(C(=O)CCN2CCN(c3ccc([N+](=O)[O-])cc3)CC2)cc1`, which IC50 is on record?
Its IC50 is 14.5 µM.

test system: not listed separately; assay: Selectivity index, ratio of IC50 for African green monkey Vero cells to IC50 for Trypanosoma cruzi MHOM/Pe/2011/Arequipa DTU 5 amastigotes infected in African green monkey Vero cells; type: toxicity; conditions: read-out: Ratio IC50; outline: as §5

Which selectivity ratio does the source give for `COc1ccc(C(=O)CCN2CCN(c3ccc([N+](=O)[O-])cc3)CC2)cc1` here?
Its selectivity ratio is 20.

test system: Trypanosoma cruzi; assay: Trypanocidal activity against Trypanosoma cruzi TINF/CH/1956/Tulahuen DTU 6 amastigotes infected in African green monkey Vero cells after 72 hrs by Giemsa-staining based microscopic assay; type: functional, organism-based; conditions: TINF/CH/1956/Tulahuen DTU 6, Vero; outline: as §3

For `O=C(Cn1ccnc1[N+](=O)[O-])NCc1ccccc1` [BENZNIDAZOLE], which IC50 is on record?
Its IC50 is 10 µM.

For `COc1ccc(C(=O)CCN2CCN(c3ccc([N+](=O)[O-])cc3)CC2)cc1`, which IC50 is on record?
The IC50 was 33.6 µM.

test system: not listed separately; assay: Selectivity index, ratio of IC50 for African green monkey Vero cells to IC50 for Trypanosoma cruzi TINF/CH/1956/Tulahuen DTU 6 amastigotes infected in African green monkey Vero cells; type: toxicity; conditions: read-out: Ratio IC50; outline: as §5

For `COc1ccc(C(=O)CCN2CCN(c3ccc([N+](=O)[O-])cc3)CC2)cc1`, which selectivity ratio is on record?
Its selectivity ratio is 17.5.
